# Assay outcomes from PubChem BioAssay.
# FAS TE block: FAS thioesterase domain inhibitors, primary screen, biochemical, fluorescence intensity, uHTS. Fatty acid synthase (Homo sapiens), P49327. recombinant FAS-TE, OMFH fluorogenic substrate, fluorescence endpoint. inhibition, % at 15 µM. 360,000 compounds, 0.67% hits. AID 602261, 2012;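 active = compounds whose normalised, plate-corrected inhibition of enzyme fluorescence in the single-dose primary screen is 50% or more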;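 note: 0% = DMSO with enzyme and 100% = substrate without enzyme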
# LMPTP block: LMPTP phosphatase inhibitors, primary screen, biochemical, fluorescence intensity, uHTS. recombinant LMPTP-A, OMFP fluorogenic substrate. inhibition, % at 20 µM. 360,000 compounds, 0.22% hits. AID 651560, 2012;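 active = compounds that cut the enzyme signal by at least half of the control window in the single-dose screen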;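 note: plate controls were DMSO wells with enzyme plus substrate for no effect and substrate without enzyme for full effect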
#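 Assay system: LMPTP-A enzyme. Input: 0.625 nM LMPTP-A final. Probe or stimulus: 400 µM OMFP. Compound dosing: single 20 µM dose. Schedule: 50 min dark incubation at room temperature. Detection: fluorescence intensity of OMFP turnover product. Read-out: percent inhibition versus substrate-only and uninhibited controls. Benchmarks: no-enzyme low control, uninhibited high control.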
# STEP inh: STEP phosphatase inhibitors, primary screen, biochemical, fluorescence intensity, uHTS; Tyrosine-protein phosphatase non-receptor type 5 (Homo sapiens), P54829; recombinant STEP, OMFP fluorogenic substrate; inhibition, % at 20 µM; 360,000 compounds, 0.25% hits;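 active = inhibition at 20 µM, scaled per plate between control wells, above about 37%, limit read from the data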;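 note: 0% = DMSO with enzyme and substrate and 100% = substrate only without enzyme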
# Target sequence (P54829 whole entry, looked up): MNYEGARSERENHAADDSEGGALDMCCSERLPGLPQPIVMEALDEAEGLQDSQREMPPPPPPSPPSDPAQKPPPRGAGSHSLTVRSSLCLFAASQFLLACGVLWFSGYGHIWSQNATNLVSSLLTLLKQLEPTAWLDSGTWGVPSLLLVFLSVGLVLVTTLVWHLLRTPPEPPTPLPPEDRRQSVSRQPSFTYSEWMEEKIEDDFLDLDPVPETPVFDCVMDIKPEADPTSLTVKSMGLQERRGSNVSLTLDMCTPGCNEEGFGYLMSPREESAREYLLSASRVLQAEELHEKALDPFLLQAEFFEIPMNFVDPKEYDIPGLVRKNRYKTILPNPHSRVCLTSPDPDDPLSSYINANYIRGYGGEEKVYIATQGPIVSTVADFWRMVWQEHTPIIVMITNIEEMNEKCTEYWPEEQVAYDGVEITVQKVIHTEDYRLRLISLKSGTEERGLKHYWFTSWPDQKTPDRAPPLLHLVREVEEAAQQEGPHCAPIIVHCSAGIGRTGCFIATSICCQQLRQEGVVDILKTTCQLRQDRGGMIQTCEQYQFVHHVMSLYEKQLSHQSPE
#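 System: STEP phosphatase, cell-free reaction; Buffer or medium: Bis-Tris pH 6.0 buffer with DTT, detergent; Incubation: 20 min at room temperature, dark; Measured by: fluorescence, 480/540 nm.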
# Scp-1 inhibitor: Scp-1 phosphatase inhibitors, primary screen, biochemical, colorimetric, uHTS. Carboxy-terminal domain RNA polymerase II polypeptide A small phosphatase 1 (Homo …. Recombinant Scp1, phosphopeptide, malachite green phosphate absorbance. inhibition, % at 20 µM. 340,000 compounds, 0.88% hits. AID 493091, 2011;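 active = inhibition above about 50% at 20 µM, limit read from the data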;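 note: plate controls were DMSO wells with enzyme for no effect and wells lacking enzyme for full effect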
#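 Test system: SCP-1 catalytic domain; Buffer or medium: Acidic Tris acetate buffer with magnesium and detergent; Also added: Phosphorylated 17-residue peptide substrate; Compound: single 20 µM dose, 1% DMSO; Schedule: enzyme reaction 45 min at room temperature, colour 5 min, stabilisation 30 min; Signal: Phosphate-binding colour reagent, absorbance read at 630 nm.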
# SUMO1-SIM PPI: modulators of SUMO1 protein-protein interactions, primary screen, biochemical, uHTS | Small ubiquitin-related modifier 1 (Homo sapiens), P63165 | SUMO1 binding to a labelled peptide, TR-FRET, 1 h | inhibition, % at 20 µM | 360,000 compounds, 0.33% hits | AID 602429, 2012; in the data active = inhibition above about 37%
# Target sequence (P63165 whole entry, looked up): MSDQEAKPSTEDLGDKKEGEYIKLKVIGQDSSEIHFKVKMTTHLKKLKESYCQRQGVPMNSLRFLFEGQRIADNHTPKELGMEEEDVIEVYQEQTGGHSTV
# Scp1 confirm: Scp-1 phosphatase inhibitors, retest, confirmation, biochemical, colorimetric, single concentration | shares compounds with Scp-1 inhibitor | recombinant SCP-1 catalytic domain, phosphate release, malachite green absorbance | inhibition, % at 20 µM | 2,500 compounds, 61% hits | AID 540281, 2011;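 note: plate controls were DMSO with enzyme for no effect and buffer wells lacking enzyme for full effect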
# Scp-1 MG ctr: colorimetric readout interference by compounds, confirmation, artefact control for Scp-1 inhibitor project, biochemical, single concentration; shares compounds with Scp-1 inhibitor; Colorimetric interference counterscreen, malachite green absorbance 630 nm; apparent inhibition (interference), % at 20 µM; 2,500 tested, under 10 active; AID 540313, 2011;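 note: compounds added after enzyme reaction finished so only phosphate colour detection is probed; plate controls were DMSO wells with completed Scp-1 reaction for no effect and substrate wells lacking enzyme for full effect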
# Scp1 DSF: Scp-1 binding by thermal shift, confirmation, orthogonal assay for Scp-1 inhibitor project, biophysical, differential scanning fluorimetry; shares compounds with Scp-1 inhibitor; Recombinant SCP1, Sypro Orange thermal shift Tm; thermal shift relative to vanadate control, % at 40 µM; 1,500 compounds, 25% hits; AID 540329, 2011;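 active = substances whose mean melting-temperature shift, as a percentage of the reference inhibitor's shift, reaches about 5.3%, limit read from the data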;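 note: 0% = Tm of DMSO wells and 100% = Tm with sodium orthovanadate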
# Numbers without * were called inactive; . = no result given. The list is not random: actives were taken first. Their share in the collection is about 1.9%.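 Rule for the calls, unless noted: active = inhibition of at least 30% at 20 µM; inactive = the rest.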
SMILES,FAS TE block,LMPTP block,STEP inh,Scp-1 inhibitor,SUMO1-SIM PPI,Scp1 confirm,Scp-1 MG ctr,Scp1 DSF
CC(C)NC(=O)C1(C)CN(S(C)(=O)=O)CC(=O)N1Cc1ccc2c(c1)OCO2 (configuration not stated),.,-1,.,.,-3,.,.,.
CC(C)(C)NC(=O)C(c1c[nH]c2ccccc12)N(C(=O)Cn1nnc(-c2ccc(Cl)cc2)n1)c1ccccc1F (configuration not stated),45,3,7,-9,2,.,.,.
C=CC[N+](C)(C)CCCNC(=O)/C=N/O,-11,-9,0,56*,-7,-7,-9,.
CCCCn1nnnc1C1(C)CCC(=O)N1Cc1ccc(C)cc1 (configuration not stated),-7,-1,.,.,2,.,.,.
COC(=O)CNC(=O)c1c(-c2ccccc2Cl)noc1C,-6,-1,-1,0,-1,.,.,.
CC(=O)N1CCN(c2nc(-c3ccco3)c3c(c2C#N)CC(C)(C)SC3)CC1,-8,1,3,-12,8,.,.,.
O=C(NCCN1CCNC1=O)C1CCC(=O)N(CCc2ccccc2)C1 (configuration not stated),-4,1,0,-8,0,-16,-12,.
C#CCNC(=O)C[C@@H]1C[C@@]2(C(=O)OC)CC(C)(C)CC=C2N(CCCCCCCC)C1=O,.,3,.,.,0,.,.,.
Nc1nc(SCc2ccc(Cl)cc2Cl)nc2nc3c(cc12)CCCC3,2,27,10,97*,2,76*,6,4
O=C(NCC(=O)N(Cc1cccs1)C(C(=O)NC1CCCCC1)c1ccncc1)c1ccco1 (configuration not stated),0,0,0,52*,-2,-15,-19,.
O=C(Nc1ccc(F)cc1)c1cccc(N2C(=O)c3ccccc3C2=O)c1,11,1,13,82*,21,55*,-5,-3
Cc1ccc(NC(=O)N2CCC(NC(=O)c3cccc(C)c3)CC2)cc1,-2,1,0,103*,-3,55*,-9,-7
C[C@H](CO)N1C[C@H](C)[C@@H](CN(C)C(=O)Nc2ccccc2)Oc2ccc(NC(=O)Nc3ccccc3)cc2C1=O,-4,0,-1,71*,5,15,-11,.
CN(C(=O)CCN1C(=O)c2ccccc2C1=O)c1ccccc1,-8,1,2,-6,-1,.,.,.
CCCCn1c(-c2ccco2)nc2oc3ccccc3c(=O)c2c1=O,1,0,-4,62*,-23,1,-11,.
COc1cccc(-c2cnc3c(NC(C)=O)cc(-c4ccsc4)cn23)c1,24,4,5,.,-2,.,.,.
N#C/C(=C1/C(=O)Nc2ccc(Br)cc21)c1ccccn1,-9,0,-1,-1,2,.,.,.
CCN(CC(=O)NC1CCCCC1)S(=O)(=O)c1ccc(Cl)cc1,3,1,1,63*,1,-8,-6,.
CNc1nc(-c2ccc(S(=O)(=O)N3CCCCC3)cc2)cs1,12,0,-1,-2,-22,.,.,.
O=C(Nc1cccc([N+](=O)[O-])c1)c1ccncc1,-6,-1,1,0,-9,.,.,.
O=C(c1ccccn1)N1CCN(S(=O)(=O)c2ccccc2)CC1,-6,-2,-3,-4,4,.,.,.
Cc1ccc(OCC(=O)N2N=C(c3ccncc3)CC2(O)C(F)(F)F)cc1C (configuration not stated),6,1,-1,103*,0,-1,-8,.
Nc1nnc(CC(=O)N/N=C/c2ccc(-c3cccc(C(=O)O)c3)o2)s1,-6,-2,1,54*,11,45*,-6,1
CCc1cccc(C)c1NC(=O)CCCN1C(=O)CN(C)C1=O,-7,-1,-2,-2,0,-11,-13,.
COc1ccccc1Oc1nc2c(c(=O)n(Cc3ccccc3F)c(=O)n2C)n1C,3,0,-2,68*,3,1,0,.
SMILES,FAS TE block,LMPTP block,STEP inh,Scp-1 inhibitor,SUMO1-SIM PPI,Scp1 confirm,Scp-1 MG ctr,Scp1 DSF
Cc1ccc(-n2nc(-c3ccco3)cc2C(=O)O)c(C)c1,2,13,12,65*,8,75*,-1,7.4*
Cc1nc(C(F)(F)F)ccc1C(=O)N1CCCC(C)(C(=O)O)C1 (configuration not stated),-7,1,1,.,3,.,.,.
CSc1ccccc1C(=O)OCC(=O)Nc1cccnc1Cl,-9,-2,-2,-18,-4,.,.,.
CC1NC(=O)NC1CCCCCC(=O)Nc1ccc(F)c(Cl)c1 (configuration not stated),0,-1,1,0,0,0,-7,.
COc1ccc(Cl)c2sc(N(CCN(C)C)C(=O)C3=COCCO3)nc12,-6,0,0,91*,-1,-13,-12,.
COc1cccc(C(=O)Nc2cccc(-c3nnc(-c4ccco4)o3)c2)c1,14,3,0,-17,7,.,.,.
C[N+]1(CCCOC(=O)C2(c3ccccc3)CCCC2)CCOCC1,-4,0,-1,74*,21,37*,-14,1
Cn1c(SCc2ccccc2C#N)nnc1-c1ccncc1,-8,-2,3,0,3,.,.,.
Cc1cc(C)cc(Nc2nc3c(S(=O)(=O)c4ccccc4)nnn3c3ccccc23)c1,0,-1,3,-1,-4,.,.,.
Cc1cc2oc(=O)cc(-c3cc4ccccc4o3)c2cc1O,5,66*,35,91*,14,79*,-10,4
Cc1ccccc1C(=O)OCC(=O)NCc1ccco1,-7,0,-1,53*,1,18,-9,.
CC(/C=C/c1ccco1)=N\NC(=O)c1cc(Cl)ccc1O,0,0,2,54*,36,68*,-13,16*
O=c1[nH]c2cc3c(cc2cc1CN(Cc1cccnc1)Cc1nnnn1Cc1ccco1)OCCO3,-5,47,3,84*,16,12,-13,.
O=C(NCC(c1cccnc1)N1CCN(c2ccc(F)cc2)CC1)c1ccc(F)cc1 (configuration not stated),0,-1,0,-3,1,.,.,.
